In assay [1] the test system is Vero. As to the kind of experiment: Toxicity level was reported. It is filed as functional, Chlorocebus sabaeus.
Assay [2] relates to Vero. As to the kind of experiment: In vitro antiviral activity against Parainfluenza type 3 was evaluated. It is filed as functional. The settings on record: Chlorocebus sabaeus, read-out: ED50 (the source's name).
Assay [3] concerns Vero. As to the kind of experiment: In vitro antiviral activity against measles virus was evaluated. Format: functional. Particulars: Chlorocebus sabaeus, read-out: ED50 (the source's name).
The subject of assay [4] is Vero. As to the kind of experiment: In vitro antiviral activity against vaccinia virus was evaluated. It is filed as functional. Particulars: Chlorocebus sabaeus, read-out: ED50 (the source's name).
Assay [5] has as its system P388. As to the kind of experiment: In vitro inhibitory dose against P388 cells was evaluated. Particulars: Mus musculus, read-out: ID50 (the source's name). Format: functional. In a few lines:
(§1)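 Murine leukemia L1210 or lymphoid neoplasm P388 cells were grown in RPMI 1640 with 10% fetal bovine serum and 20 mM Hepes. Cells at 1 × 10⁵ cells/mL received filter-sterilized compound dissolved in growth medium, in duplicate at log concentrations from 1×10⁻⁷ to 1×10⁻⁴ M. After 48 h at 37 °C, cells were counted on a Coulter counter. Growth was expressed as percent of untreated control, and ID₅₀ was taken as the concentration giving 50% growth inhibition.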

The subject of assay [6] is Vero. As to the kind of experiment: In vitro antiviral activity against herpes simplex virus type 2 virus was evaluated. It is filed as functional. Particulars: Chlorocebus sabaeus, read-out: ED50 (the source's name).
The subject of assay [7] is L1210. As to the kind of experiment: In vitro inhibitory dose against L1210 leukemia cells was evaluated. Particulars: Mus musculus, read-out: ID50 (the source's name). It is filed as functional. In a few lines: as §1
The test system of assay [8] is Vero. As to the kind of experiment: Toxicity level was reported; None. It is filed as functional, cell-based. The settings on record: Chlorocebus sabaeus.
Assay [9] has as its system P388. As to the kind of experiment: Percent inhibition against P388 cell growth at concentration 10e-4 was reported. Format: functional, Mus musculus. In a few lines:
(§2)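 L1210 murine leukemia or P388 lymphoid neoplasm cells in RPMI 1640 with 10% fetal bovine serum and 20 mM Hepes, adjusted to 1 × 10⁵ cells/mL. Compounds dissolved in medium, filter-sterilized, tested in duplicate at log concentrations 1×10⁻⁷ to 1×10⁻⁴ M. After 48 h at 37 °C, Coulter cell counts; growth as percent of untreated control; ID₅₀ is the concentration giving 50% growth inhibition.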

The subject of assay [10] is L1210. As to the kind of experiment: Percent inhibition against L1210 cell growth at concentration 10e-4 was reported. Format: functional, Mus musculus. In a few lines:
as §2

In assay [11] the test system is P388. As to the kind of experiment: In vitro inhibitory dose against P388 cells was evaluated; Inactive at 10e-4 concentration. Particulars: Mus musculus. It is filed as functional, cell-based. In a few lines:
as §1

Assay [12] has as its system Vero. As to the kind of experiment: Toxicity level was reported; none. It is filed as functional, cell-based. Particulars: Chlorocebus sabaeus.
The subject of assay [13] is L1210. As to the kind of experiment: In vitro inhibitory dose against L1210 leukemia cells was evaluated; Inactive at 10e-4 concentration. It is filed as functional, cell-based. Particulars: Mus musculus. In a few lines: as §1
The test system of assay [14] is L1210. As to the kind of experiment: In vitro inhibitory dose against L1210 leukemia cells was evaluated; Inactive at 10^-4M. It is filed as functional, cell-based. Particulars: Mus musculus. In a few lines: as §2
Assay [15] deals with P388. As to the kind of experiment: In vitro inhibitory dose against P388 cells was evaluated; Inactive at 10^-4M. It is filed as functional, cell-based. The settings on record: Mus musculus. In a few lines:
as §2

Assay [16] relates to L1210. As to the kind of experiment: Percent inhibition against L1210 cell growth at concentration 10e-4 was reported. Format: functional, Mus musculus. In a few lines: as §1
Assay [17] relates to P388. As to the kind of experiment: Percent inhibition against P388 cell growth at concentration 10e-4 was reported; Inative at 10^-4M. Format: functional, cell-based. Particulars: Mus musculus. In a few lines: as §1

Data on 14 molecules can be found in ChEMBL document CHEMBL1123095, “Synthesis and biological activity of 6-azacadeguomycin and certain 3,4,6-trisubstituted pyrazolo[3,4-d]pyrimidine ribonucleosides” (1985).

For orientation: Inhibition means the share of the control response that was lost under treatment. A higher Inhibition goes with strong suppression.

The source made the active and inactive calls. No cut-off for these calls is given here. Where only a bound is given, the exact number is not on record here.

In assay [1], `Nc1nc2c(c(Br)nn2C2O[C@H](CO)[C@@H](O)[C@H]2O)c(=O)[nH]1` (some centres undefined) returned a Toxic level of 1.6 mM. Moreover, the EC50 in assay [2] is over 5000 µM; in assay [3] it was 20 µM; in assay [4] it was 76 µM; in assay [6], 180 µM. The IC50 in assay [5] and in assay [7] was 36 µM each time.

In [1], `Oc1[nH]c(Br)nc2nnc(Br)c1-2` returned a Toxic level of over 0.05 mM. In addition, the EC50 is over 5000 µM in assay [2], over 5000 µM in [3], 240 µM in [4] and over 500 µM in [6].

With `CSc1nc(O)c2c(C(N)=O)[nH]nc2n1`, the Toxic level in assay [1] was over 0.5 mM. In addition, the EC50 in assay [2] was over 500 µM; in assay [3] it was over 500 µM; in [4], 330 µM; in assay [6], 85 µM.

As to `N#Cc1nn(C2O[C@H](CO)[C@@H](O)[C@H]2O)c2nc(N)[nH]c(=O)c12` (some centres undefined), the EC50 in [2] worked out at 220 µM; in [3], 54 µM; in assay [4], 140 µM; in [6] it was 100 µM. Further, in assay [8], the Toxic level result is “None”. Also, the IC50 in assay [5] amounted to 21 µM; in [7], 22 µM.

On to `NC(=O)c1nn(C2O[C@H](CO)[C@@H](O)[C@H]2O)c2nc(N)[nH]c(=O)c12` (some centres undefined), for which the EC50 in assay [2], in [3], in assay [4] and in assay [6] was over 500 µM in each case. For the same molecule, the Toxic level entry in [8] is “None”. In addition, the Inhibition was determined as 22% in assay [9] and 30% in [10].

In assay [1], `COc1nc2c(c(Br)nn2C2O[C@H](CO)[C@@H](O)[C@H]2O)c(=O)[nH]1` (some centres undefined) had a Toxic level of 2.5 mM. The EC50 was over 2500 µM in assay [2], over 2500 µM in [3], 3500 µM in [4] and 1600 µM in [6].

`C[S+]([O-])c1nc(O)c2c(Br)[nH]nc2n1` (centres undefined): the Toxic level in assay [1] is over 0.5 mM. Moreover, the EC50 in assay [2] is over 5000 µM; in assay [3], over 5000 µM; in assay [4], 260 µM; in assay [6] it was 1200 µM.

Consider `Nc1nc2c(cnn2C2O[C@H](CO)[C@@H](O)[C@H]2O)c(=O)[nH]1` (some centres undefined), for which the figures for the EC50 in assay [2], in assay [4] and in assay [6] were over 5000 µM, 1000 µM and 1600 µM, respectively. For the same molecule, the ID50 result in assay [11] and in assay [13] was “inactive” each time. Moreover, the Toxic level entry in assay [12] is “inactive”.

As for `Nc1nc2c(c(C(=O)O)nn2C2O[C@H](CO)[C@@H](O)[C@H]2O)c(=O)[nH]1` (some centres undefined), the ID50 entry in assay [14] and in assay [15] was “inactive” throughout. The EC50 in [2], in assay [3], in assay [4] and in assay [6] was over 5000 µM each time. In addition, the Toxic level result in assay [8] is “None”.

For `NC(=O)c1ncn([C@@H]2O[C@H](CO)[C@@H](O)[C@H]2O)n1` [RIBAVIRIN], the EC50 in [2] was 160 µM; in assay [3] it was 33 µM; in assay [4] it was 85 µM; in [6], 190 µM. The Toxic level entry in assay [12] is “Non-toxic”.

For `NC(=O)c1[nH]nc2nc(S)nc(O)c12`, the EC50 is 390 µM in assay [2], over 500 µM in assay [3] and 180 µM in assay [6]. Moreover, the Toxic level entry in [8] is listed as “None”.

As to `NC(=O)c1c[se]c([C@@H]2O[C@H](CO)[C@@H](O)[C@H]2O)n1`, the EC50 came to 3.2 µM in assay [2], 3.2 µM in assay [3], 9.8 µM in [4] and 14 µM in assay [6]. In addition, in [12], the Toxic level result was “inactive”.

Consider `NC(=S)c1nn(C2O[C@H](CO)[C@@H](O)[C@H]2O)c2nc(N)[nH]c(=O)c12` (some centres undefined), for which the values for the EC50 in assay [2], in assay [3] and in assay [6] were 590 µM, 65 µM and over 5000 µM, respectively. In assay [16], the Inhibition came out at 43%. Moreover, the Toxic level entry in [8] is reported as “None”. In [17], the ID50 result was “inactive”.

For the molecule `Oc1[nH]c(Br)nc2nncc1-2`, the Toxic level in assay [1] worked out at 1.6 mM. In addition, the EC50 in assay [2] was over 5000 µM; in assay [3], over 5000 µM; in assay [4], 430 µM; in [6] it was 1600 µM.
